≈ marks a conversion by molar mass, not a printed value. Calls of active or inactive are those of the source. The calls are words filed in the database; no cut-off is given here.
Experiments:
Candida albicans = test: Antimicrobial activity against Candida albicans; assay type: functional
Procedure, shortened: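 Broth microdilution in 96-well plates. Inoculum was a 24 h Candida albicans culture diluted in Sabouraud dextrose broth. Incubation was at 30 or 37 °C. MIC was taken as the lowest concentration giving at least 80% growth inhibition.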

[1] = system: Trichophyton mentagrophytes; test: Antimicrobial activity against Trichophyton mentagrophytes; assay type: functional
Procedure, shortened: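 Microdilution in 96-well plates. The Trichophyton mentagrophytes inoculum was spores scraped from fungal growth into Mycophil broth. Pure compounds were tested at final 50 down to 0.20 µg/mL in twofold steps. Incubation was at 30 or 37 °C. MIC was taken as the lowest concentration inhibiting at least 80% of growth.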

Row | MIC (Candida albicans) [µg/mL] | MIC [1] [µg/mL] | Structure (SMILES) | Activity (Candida albicans) | Activity [1] | MFC (Candida albicans) [µg/mL]
1 |  |  | O=C1c2c(O)cc(O)cc2OC1(O)Cc1cc(O)c(O)c(O)c1 (configuration not stated) | inactive | inactive | 
2 |  |  | COC(=O)C1=CC[C@@]23CC[C@@H]([C@@](C)(/C=C/C=C(\C)C(=O)O)OC2=O)[C@@]3(O)CC1 | inactive | inactive | 
3 |  |  | CC(=O)O[C@]12CCC(C)=CC[C@]13CC[C@H]2[C@@](C)(/C=C/C=C(\C)C(=O)O[C@@H]1O[C@H](CO)[C@@H](O)[C@H](O)[C@H]1O)OC3=O | inactive | inactive | 
4 | 3.12 (≈ 7.23 µM) |  | COC(=O)C1=CC[C@@]23CC[C@@H]([C@@](C)(/C=C/C=C(\C)C(=O)O)OC2=O)[C@@]3(OC(C)=O)CC1 [PSEUDOLARIC ACID B] |  |  | 6.25 (≈ 14.5 µM)
5 |  | 50 (≈ 157 µM) | O=c1c(O)c(-c2cc(O)c(O)c(O)c2)oc2cc(O)cc(O)c12 [MYRICETIN] |  |  | 
6 |  |  | C/C(=C\C=C\[C@@]1(C)OC(=O)[C@]23CC=C(C(=O)O)CC[C@]2(O)[C@H]1CC3)C(=O)O | inactive | inactive | 
7 |  |  | COC(=O)C1=CC[C@@]23CC[C@@H]([C@@](C)(/C=C/C=C(\C)C(=O)O[C@@H]4O[C@H](CO)[C@@H](O)[C@H](O)[C@H]4O)OC2=O)[C@@]3(OC(C)=O)CC1 | inactive | inactive | 
8 |  |  | COc1c(O)cc(CC2(O)Oc3cc(O)cc(O)c3C2=O)cc1O (configuration not stated) | inactive | inactive | 
9 |  |  | C[C@@H]1[C@H](O)[C@@H](C)/C=C/C=C/C=C/C=C/C=C/C=C/C=C/[C@H](O[C@@H]2O[C@H](C)[C@@H](O)[C@H](N)[C@@H]2O)C[C@@H]2O[C@](O)(C[C@@H](O)C[C@@H](O)[C@H](O)CC[C@@H](O)C[C@@H](O)CC(=O)O[C@H]1C)C[C@H](O)[C@H]2C(=O)O [AMPHOTERICIN B] |  | inactive | 0.39 (≈ 0.422 µM)

Source: ChEMBL document CHEMBL1141852, “Two auronols from Pseudolarix amabilis” (1999)
